Results: ChEMBL document CHEMBL1156763, “1,8-Naphthyridines VIII. Novel 5-aminoimidazo[1,2-a] [1,8]naphthyridine-6-carboxamide and 5-amino[1,2,4]triazolo[4,3-a] [1,8]naphthyridine-6-carboxamide derivatives showing potent analgesic or anti-inflammatory activity, respectively, and completely devoid of acute gastrolesivity” (Eur J Med Chem, 2010)

Columns and labels:
Rattus norvegicus [1] = test: Antiinflammatory activity against carrageenan-induced paw edema in Wistar rat assessed as inhibition of hind paw edema at 100 mg/kg, po administered 1 hr prior to carrageenan challenge measured after 3 hrs relative to control; type: functional
Outline: (§1)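 Wistar rats of either sex (250–300 g), fasted overnight, gavaged with compound in 0.5% methylcellulose. 1 h later, 0.1 mL 1% carrageenan injected subcutaneously into the plantar hind paw. Paw volume read by plethysmometer right after injection and 3 h later. Control edema set as 100, % inhibition from swelling difference. Groups of 8–10; Student's t-test.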

Rattus norvegicus [2] = test: Antiinflammatory activity against carrageenan-induced paw edema in Wistar rat assessed as inhibition of hind paw edema at 25 mg/kg, po administered 1 hr prior to carrageenan challenge measured after 3 hrs relative to control; type: functional; outline: as §1
Mus musculus [3] = test: Analgesic activity in Swiss mouse assessed as inhibition of acetic acid-induced writhing response at 100 mg/kg, po administered 1 hr before acetic acid challenge measured for 30 mins relative to control; type: functional
Outline: (§2)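 Mice of either sex (25–35 g), fasted overnight, dosed by oral gavage with test agent suspended in 0.5% methylcellulose; controls got vehicle alone. Each hind-limb full extension counted as a writhe over 30 min after the noxious agent. % inhibition from treated vs control writhing; groups of 8–10; Student's t-test. Dosing starts at 100 mg/kg, then halved stepwise.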

Rattus norvegicus [4] = test: Antiinflammatory activity against carrageenan-induced paw edema in Wistar rat assessed as inhibition of hind paw edema at 50 mg/kg, po administered 1 hr prior to carrageenan challenge measured after 3 hrs relative to control; type: functional; outline: as §1
Mus musculus [5] = test: Sedative activity in Swiss mouse assessed as inhibition of spontaneous locomotor activity at 100 mg/kg, po dose measured for every 5 mins up to 90 mins; type: organism-based; parameters: dose 100 mg/kg, route oral
Outline: (§3)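 Overnight-fasted mice given compound (0.5% methylcellulose) or vehicle by oral gavage, then housed singly in an activity cage. Locomotion auto-recorded in 5-min intervals for 90 min; pulses of the final 30 min scored. % inhibition versus controls; runs between 9.00 and 13.00; groups of 8–10; Student's t-test.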

Rattus norvegicus [6] = test: Antiinflammatory activity against carrageenan-induced paw edema in Wistar rat assessed as inhibition of hind paw edema at 12.5 mg/kg, po administered 1 hr prior to carrageenan challenge measured after 3 hrs relative to control; type: functional; outline: as §1
Rattus norvegicus [7] = test: Acute gastrolesivity in Wistar rat assessed as appearance of gastric damage at 200 mg/kg, po after 5 hrs; type: toxicity, organism-based, Stomach; parameters: dose 200 mg/kg, route oral; conditions: in vivo
Outline: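 Wistar rats (250–300 g), either sex, fasted overnight; compound suspended in 0.5% methylcellulose, single oral gavage at 200 mg kg^-1 (1 mL 100 g^-1). Stomachs excised 5 h later, fixed in 2% formalin, opened along greater curvature, examined by stereomicroscope by blinded observer. Reported as number of animals with gastric damage over treated animals (eight per group).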

Mus musculus [8] = test: Analgesic activity in Swiss mouse assessed as inhibition of acetic acid-induced writhing response at 50 mg/kg, po administered 1 hr before acetic acid challenge measured for 30 mins relative to control; type: functional; outline: as §2
Mus musculus [9] = test: Sedative activity in Swiss mouse assessed as inhibition of spontaneous locomotor activity at 50 mg/kg, po dose measured for every 5 mins up to 90 mins; type: organism-based; parameters: dose 50 mg/kg, route oral; outline: as §3
Mus musculus [10] = test: Analgesic activity in Swiss mouse assessed as inhibition of acetic acid-induced writhing response at 25 mg/kg, po administered 1 hr before acetic acid challenge measured for 30 mins relative to control; type: functional; outline: as §2
Mus musculus [11] = test: Analgesic activity in Swiss mouse assessed as inhibition of acetic acid-induced writhing response at 12.5 mg/kg, po administered 1 hr before acetic acid challenge measured for 30 mins relative to control; type: functional; outline: as §2
Rattus norvegicus [12] = test: Antiinflammatory activity against carrageenan-induced paw edema in Wistar rat assessed as inhibition of hind paw edema at 6.25 mg/kg, po administered 1 hr prior to carrageenan challenge measured after 3 hrs relative to control; type: functional; outline: as §1

CCNc1c(C(=O)N(CC)CC)c2nccn2c2ncccc12
inhibition in vivo at 100 mg/kg (Rattus norvegicus [1]): 29% | inhibition in vivo at 25 mg/kg (Rattus norvegicus [2]): 25% | inhibition in vivo at 100 mg/kg (Mus musculus [3]): 60% | inhibition in vivo at 50 mg/kg (Rattus norvegicus [4]): 26% | inhibition at 100 mg/kg (Mus musculus [5]): 89% | inhibition in vivo at 12.5 mg/kg (Rattus norvegicus [6]): 0% | Activity (Rattus norvegicus [7]): Non-toxic | inhibition in vivo at 50 mg/kg (Mus musculus [8]): 2%

CCN1CCN(c2c(C(=O)N(CC)CC)c3nccn3c3ncccc23)CC1
inhibition in vivo at 100 mg/kg (Rattus norvegicus [1]): 5% | inhibition in vivo at 100 mg/kg (Mus musculus [3]): 80% | inhibition at 100 mg/kg (Mus musculus [5]): 67% | Activity (Rattus norvegicus [7]): Non-toxic | inhibition in vivo at 50 mg/kg (Mus musculus [8]): 30%

CCN(CC)C(=O)c1c(N2CCN(C)CC2)c2cccnc2n2c(N(C)C)cnc12
inhibition in vivo at 100 mg/kg (Rattus norvegicus [1]): 0% | inhibition at 50 mg/kg (Mus musculus [9]): 30% | inhibition in vivo at 100 mg/kg (Mus musculus [3]): 83% | inhibition at 100 mg/kg (Mus musculus [5]): 44% | Activity (Rattus norvegicus [7]): Non-toxic | inhibition in vivo at 50 mg/kg (Mus musculus [8]): 16%

CCN(CC)C(=O)c1c(NCC(C)C)c2cccnc2n2ccnc12
inhibition in vivo at 100 mg/kg (Rattus norvegicus [1]): 0% | inhibition at 50 mg/kg (Mus musculus [9]): 28% | inhibition in vivo at 25 mg/kg (Mus musculus [10]): 48% | inhibition in vivo at 100 mg/kg (Mus musculus [3]): 71% | inhibition at 100 mg/kg (Mus musculus [5]): 68% | inhibition in vivo at 12.5 mg/kg (Mus musculus [11]): 0% | Activity (Rattus norvegicus [7]): Non-toxic | inhibition in vivo at 50 mg/kg (Mus musculus [8]): 48%

CCN(CC)C(=O)c1c(NC)c2cccnc2n2c(C)cnc12
inhibition in vivo at 100 mg/kg (Rattus norvegicus [1]): 38% | inhibition in vivo at 100 mg/kg (Mus musculus [3]): 73% | inhibition in vivo at 50 mg/kg (Rattus norvegicus [4]): 20% | inhibition at 100 mg/kg (Mus musculus [5]): 55% | Activity (Rattus norvegicus [7]): Non-toxic | inhibition in vivo at 50 mg/kg (Mus musculus [8]): 0%

CCOC(=O)c1cn2c(n1)c(C(=O)N(CC)CC)c(N1CCN(C)CC1)c1cccnc12
inhibition in vivo at 100 mg/kg (Rattus norvegicus [1]): 0% | inhibition in vivo at 100 mg/kg (Mus musculus [3]): 75% | inhibition at 100 mg/kg (Mus musculus [5]): 0% | Activity (Rattus norvegicus [7]): Non-toxic | inhibition in vivo at 50 mg/kg (Mus musculus [8]): 2%

CCN(CC)C(=O)c1c(N2CCN(Cc3ccccc3)CC2)c2cccnc2n2c(C)cnc12
inhibition in vivo at 100 mg/kg (Rattus norvegicus [1]): 0% | inhibition in vivo at 100 mg/kg (Mus musculus [3]): 17%

CCN1CCN(c2c(C(=O)N(CC)CC)c3ncc(C)n3c3ncccc23)CC1
inhibition in vivo at 100 mg/kg (Rattus norvegicus [1]): 10% | inhibition at 50 mg/kg (Mus musculus [9]): 46% | inhibition in vivo at 25 mg/kg (Mus musculus [10]): 54% | inhibition in vivo at 100 mg/kg (Mus musculus [3]): 83% | inhibition at 100 mg/kg (Mus musculus [5]): 63% | inhibition in vivo at 12.5 mg/kg (Mus musculus [11]): 0% | Activity (Rattus norvegicus [7]): Non-toxic | inhibition in vivo at 50 mg/kg (Mus musculus [8]): 48%

CCN(CC)C(=O)c1c(N2CCN(CCO)CC2)c2cccnc2n2ccnc12
inhibition in vivo at 100 mg/kg (Rattus norvegicus [1]): 0% | inhibition in vivo at 100 mg/kg (Mus musculus [3]): 41% | inhibition at 100 mg/kg (Mus musculus [5]): 39% | Activity (Rattus norvegicus [7]): Non-toxic | inhibition in vivo at 50 mg/kg (Mus musculus [8]): 12%

CCN(CC)C(=O)c1c(NC(C)C)c2cccnc2n2c(C(C)C)nnc12
inhibition in vivo at 100 mg/kg (Rattus norvegicus [1]): 81% | inhibition in vivo at 25 mg/kg (Rattus norvegicus [2]): 75% | inhibition at 50 mg/kg (Mus musculus [9]): 64% | inhibition in vivo at 25 mg/kg (Mus musculus [10]): 33% | inhibition in vivo at 100 mg/kg (Mus musculus [3]): 83% | inhibition in vivo at 50 mg/kg (Rattus norvegicus [4]): 75% | inhibition in vivo at 12.5 mg/kg (Rattus norvegicus [6]): 68% | inhibition in vivo at 12.5 mg/kg (Mus musculus [11]): 0% | Activity (Rattus norvegicus [7]): Non-toxic | inhibition in vivo at 50 mg/kg (Mus musculus [8]): 54%

CCN(CC)C(=O)c1c(NCC(C)C)c2cccnc2n2c(C(C)C)nnc12
inhibition in vivo at 100 mg/kg (Rattus norvegicus [1]): 70% | inhibition in vivo at 25 mg/kg (Rattus norvegicus [2]): 61% | inhibition in vivo at 100 mg/kg (Mus musculus [3]): 100% | inhibition in vivo at 50 mg/kg (Rattus norvegicus [4]): 66% | inhibition in vivo at 12.5 mg/kg (Rattus norvegicus [6]): 50% | Activity (Rattus norvegicus [7]): Non-toxic | inhibition in vivo at 6.25 mg/kg (Rattus norvegicus [12]): 27% | inhibition in vivo at 50 mg/kg (Mus musculus [8]): 33%
